Measured values published in ChEMBL document CHEMBL3112527, “Quinoline-pyrimidine hybrids: synthesis, antiplasmodial activity, SAR, and mode of action studies” (J Med Chem, 2014).
In brackets after ≈: the same amount, converted by molar mass. Activity calls are given as the source filed them. The calls are words filed in the database; no cut-off is given here.

Tests used:
[1] = test system: Human alphaherpesvirus 2; assay: Antiviral activity against HSV-2 G infected in HEL cells assessed as inhibition of virus-induced cytopathicity; type: functional, organism-based; details: strain G
Summary of the method: (§1)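 Confluent monolayers (HEL, Vero, HeLa or CrFK, as applicable) were inoculated with 100 CCID50 of virus, with 1 CCID50 being the dose that infects 50% of cultures. Infection ran in the presence of varying compound concentrations. Inhibition of virus-induced cytopathicity was scored against infected cultures left untreated.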

[2] = test system: Human alphaherpesvirus 1; assay: Antiviral activity against HSV-1 KOS infected in HEL cells assessed as inhibition of virus-induced cytopathicity; type: functional, organism-based; summary of the method: as §1
[3] = Solubility of the compound in octanol at pH 7.4 by HPLC analysis; type: physicochemical
[4] = n-octanol-PBS buffer distribution coefficient, log D of the compound at pH 7.4 after 24 hrs by HPLC analysis; type: physicochemical
[5] = Aqueous solubility of the compound in PBS buffer at pH 7.4 after 24 hrs by HPLC analysis; type: physicochemical; details: pH 7.4, 24 h
[6] = Selectivity index, ratio of CC50 for cat CRFK cells to IC50 for chloroquine-resistant asexual erythrocytic stage of Plasmodium falciparum Dd2; type: functional
Summary of the method: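 Ratio of CRFK CC50 (μM) to Dd2 IC50 […]. CC50 is the 50% cytotoxic concentration in feline kidney CRFK cells, measured as cell viability by colorimetric formazan-based MTS assay. Dd2 IC50 is from the parasite LDH growth-inhibition assay.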

[7] = Cytotoxicity against cat CRFK cells assessed as cell viability by MTS assay; type: cell-based, Felis catus
Summary of the method: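 CRFK cells were exposed to varying sample concentrations. Cell viability was measured with the colorimetric formazan-based MTS assay, and the 50% cytotoxic concentration (CC50) was derived from it.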

[8] = Cytotoxicity against human HeLa cells assessed as alteration of cell morphology by microscopic analysis; type: cell-based; details: read-out: MIC
Summary of the method: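 Cells (Vero, HEL, MDCK or HeLa) were exposed to a range of sample concentrations. The value reported is the concentration required to cause a microscopically detectable alteration of normal cell morphology.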

[9] = test system: Plasmodium falciparum; assay: Antiplasmodial activity against chloroquine-resistant asexual erythrocytic stage of Plasmodium falciparum Dd2 assessed as parasite growth inhibition by lactate dehydrogenase assay; type: functional, organism-based
Summary of the method: (§2)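 Parasite lactate dehydrogenase assay (modified Makler method). Samples held as 20 mg/mL stocks in DMSO, diluted on test day. Full dose-response: starting at 10 μg/mL, 2-fold serial dilution in complete medium over 10 concentrations down to 0.02 μg/mL. Chloroquine, artesunate and MMV390048 served as references. IC50 from nonlinear dose-response curve fitting; mean of three independent experiments.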

[10] = test system: Plasmodium falciparum; assay: Antiplasmodial activity against chloroquine-sensitive asexual erythrocytic stage of Plasmodium falciparum D10 assessed as parasite growth inhibition by lactate dehydrogenase assay; type: functional, organism-based; summary of the method: as §2
[11] = test system: Felid alphaherpesvirus 1; assay: Antiviral activity against Feline herpesvirus infected in cat CRFK cells assessed as inhibition of virus-induced cytopathicity; type: functional, organism-based; summary of the method: as §1
[12] = test system: Feline coronavirus; assay: Antiviral activity against Feline coronavirus infected in cat CRFK cells assessed as inhibition of virus-induced cytopathicity; type: functional, organism-based; summary of the method: as §1
[13] = test system: Human alphaherpesvirus 3; assay: Antiviral activity against Varicella-zoster virus infected in HEL cells assessed as inhibition of virus-induced cytopathicity; type: functional, organism-based
[14] = test system: Human betaherpesvirus 5; assay: Antiviral activity against Cytomegalovirus Davis infected in HEL cells assessed as inhibition of virus-induced cytopathicity; type: functional, organism-based
[15] = test system: Human betaherpesvirus 5; assay: Antiviral activity against Cytomegalovirus AD169 infected in HEL cells assessed as inhibition of virus-induced cytopathicity; type: functional, organism-based
[16] = test system: Respiratory syncytial virus; assay: Antiviral activity against Respiratory syncytial virus infected in human HeLa cells assessed as inhibition of virus-induced cytopathicity; type: functional, organism-based; summary of the method: as §1
[17] = test system: Coxsackievirus B4; assay: Antiviral activity against Coxsackievirus B4 infected in human HeLa cells assessed as inhibition of virus-induced cytopathicity; type: functional, organism-based; summary of the method: as §1
[18] = test system: Influenza A virus H3N2; assay: Antiviral activity against Influenza A virus H3N2 infected in MDCK cells assessed as inhibition of virus-induced cytopathicity; type: functional, organism-based
Summary of the method: (§3)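 Confluent monolayers in 96-well plates were inoculated with 100 CCID50 of virus in the presence of varying concentrations of compound. Read-out was inhibition of virus-induced cytopathicity, compared with untreated infected cultures. Cytotoxicity was judged microscopically or by MTT viability staining.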

[19] = test system: Vesicular stomatitis virus; assay: Antiviral activity against Vesicular stomatitis virus infected in human HeLa cells assessed as inhibition of virus-induced cytopathicity; type: functional, organism-based; summary of the method: as §3
[20] = test system: Influenza A virus; assay: Antiviral activity against influenza A virus H1N1 infected in MDCK cells assessed as inhibition of virus-induced cytopathicity; type: functional, organism-based; summary of the method: as §3
[21] = test system: Punta Toro virus; assay: Antiviral activity against Punta Toro virus infected in African green monkey Vero cells assessed as inhibition of virus-induced cytopathicity; type: functional, organism-based; summary of the method: as §1
[22] = test system: Coxsackievirus B4; assay: Antiviral activity against Coxsackievirus B4 infected in African green monkey Vero cells assessed as inhibition of virus-induced cytopathicity; type: functional, organism-based; summary of the method: as §1
[23] = test system: Sindbis virus; assay: Antiviral activity against Sindbis virus infected in African green monkey Vero cells assessed as inhibition of virus-induced cytopathicity; type: functional, organism-based
[24] = test system: Mammalian orthoreovirus 1; assay: Antiviral activity against Reovirus 1 infected in African green monkey Vero cells assessed as inhibition of virus-induced cytopathicity; type: functional, organism-based; summary of the method: as §1
[25] = test system: Human respirovirus 3; assay: Antiviral activity against parainfluenza virus 3 infected in African green monkey Vero cells assessed as inhibition of virus-induced cytopathicity; type: functional, organism-based; summary of the method: as §1
[26] = test system: Human alphaherpesvirus 1; assay: Antiviral activity against thymidine kinase-negative acyclovir-resistant HSV-1 KOS infected in HEL cells assessed as inhibition of virus-induced cytopathicity; type: functional, organism-based; summary of the method: as §3
[27] = test system: Vesicular stomatitis virus; assay: Antiviral activity against Vesicular stomatitis virus infected in HEL cells assessed as inhibition of virus-induced cytopathicity; type: functional, organism-based; summary of the method: as §3
[28] = test system: Vaccinia virus; assay: Antiviral activity against Vaccinia virus infected in HEL cells assessed as inhibition of virus-induced cytopathicity; type: functional, organism-based; details: Orthopoxvirus vaccinia; summary of the method: as §3

Row | SMILES | inhibition [1] | inhibition [2] | solubility [3] [µM] | logD at 24 h [4] | solubility [5] [µM] | Ratio CC50/IC50 [6] | CC50 [7] [nM] | MCC [8] [µM] | IC50 [9] [nM] | IC50 [10] [nM] | inhibition [11] | inhibition [12] | inhibition [13] | inhibition [14] | inhibition [15] | inhibition [16] | inhibition [17] | inhibition [18] | inhibition [19] | inhibition [20] | other results
1 | Clc1ccc2c(NCCCCCCCCNc3ccnc(Cl)n3)ccnc2c1 | inactive | inactive | 2.41 (≈ 1.01 µg/mL) | 1.48 | 0.08 (≈ 0.0335 µg/mL) | 9 | 8000 | 4 | 883 | 912 | inactive | inactive | inactive | inactive | inactive | inactive | inactive | inactive | inactive | inactive | inhibition [21]: inactive; inhibition [22]: inactive; inhibition [23]: inactive; inhibition [24]: inactive; inhibition [25]: inactive; inhibition [26]: inactive; inhibition [27]: inactive; inhibition [28]: inactive
2 | Clc1ccc2c(NCCCNc3nccc(N4CCOCC4)n3)ccnc2c1 | inactive | inactive | 0.95 (≈ 0.379 µg/mL) | 0.257 | 0.53 (≈ 0.211 µg/mL) | >632 | > 100000 | > 100 | 158 | 55 | inactive | inactive | inactive | inactive | inactive | inactive | inactive | inactive | inactive | inactive | inhibition [21]: inactive; inhibition [22]: inactive; inhibition [23]: inactive; inhibition [24]: inactive; inhibition [25]: inactive; inhibition [26]: inactive; inhibition [27]: inactive; inhibition [28]: inactive
3 | Clc1ccc2c(NCCCNc3nccc(N4CCCC4)n3)ccnc2c1 | inactive | inactive | 1.25 (≈ 0.479 µg/mL) | 0.756 | 0.22 (≈ 0.0842 µg/mL) | 327 | 49000 | 100 | 151 | 28.7 | inactive | inactive | inactive | inactive | inactive | inactive | inactive | inactive | inactive | inactive | inhibition [21]: inactive; inhibition [22]: inactive; inhibition [23]: inactive; inhibition [24]: inactive; inhibition [25]: inactive; inhibition [26]: inactive; inhibition [27]: inactive; inhibition [28]: inactive
4 | Clc1ccc2c(NCCCNc3ccnc(N4CCCCC4)n3)ccnc2c1 | inactive | inactive | 2.02 (≈ 0.802 µg/mL) | 0.801 | 0.32 (≈ 0.127 µg/mL) | 334 | 55000 | 20 | 166 | 65.5 | inactive | inactive | inactive | inactive | inactive | inactive | inactive | inactive | inactive | inactive | inhibition [21]: inactive; inhibition [22]: inactive; inhibition [23]: inactive; inhibition [24]: inactive; inhibition [25]: inactive; inhibition [26]: inactive; inhibition [27]: inactive; inhibition [28]: inactive
5 | Clc1ccc2c(NCCCNc3nccc(Cl)n3)ccnc2c1 | inactive | inactive | 1.81 (≈ 0.63 µg/mL) | 0.657 | 0.4 (≈ 0.139 µg/mL) | >209 | > 100000 | > 100 | 478 | 244 | inactive | inactive | inactive | inactive | inactive | inactive | inactive | inactive | inactive | inactive | inhibition [21]: inactive; inhibition [22]: inactive; inhibition [23]: inactive; inhibition [24]: inactive; inhibition [25]: inactive; inhibition [26]: inactive; inhibition [27]: inactive; inhibition [28]: inactive
6 | Clc1ccc2c(NCCCOc3nccc(Cl)n3)ccnc2c1 | inactive | inactive | 2.19 (≈ 0.765 µg/mL) | 1.04 | 0.2 (≈ 0.0698 µg/mL) | >490 | > 100000 | > 100 | 204 | 304 | inactive | inactive | inactive | inactive | inactive | inactive | inactive | inactive | inactive | inactive | inhibition [21]: inactive; inhibition [22]: inactive; inhibition [23]: inactive; inhibition [24]: inactive; inhibition [25]: inactive; inhibition [26]: inactive; inhibition [27]: inactive; inhibition [28]: inactive
